Assay results: the array DNA melting data of Ke et al. (doi:10.1101/2024.01.08.574731)

Key:
[1] = folding enthalpy; higher = less favourable; fluorescence melt of hairpins on a sequencing array, two-state fit; settings: sodium 0.088 M
Summary of the method: (§1)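 To match UV melts, fitted temperatures were raised by 9.35 °C. These fits were bootstrapped two-state models that gave melting temperature and folding enthalpy, combined by inverse variance over four replicates. The input was normalised Cy3 fluorescence of library hairpins with annealed Cy3 and quencher oligos on a sequenced MiSeq flow cell, imaged in 50 mM Na-HEPES pH 8.0, 25 mM NaCl in 2.5 °C steps up to 60 °C.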

[2] = melting temperature; fluorescence melt of hairpins on a sequencing array, two-state fit, raised by 9.35 °C to match UV melts; settings: sodium 0.088 M
Summary of the method: as §1

GGCTGCGAAAGCAAAGCC ((((((....)))..)))
folding enthalpy [1]: -24.7 kcal/mol | Tm [2]: 61.3 °C

GGCTGCGAAAGCAACGCC ((((((....)))..)))
folding enthalpy [1]: -22.1 kcal/mol | Tm [2]: 56.6 °C

GGCTGCGAAAGCAGAGCC ((((((....)))..)))
folding enthalpy [1]: -16.3 kcal/mol | Tm [2]: 60.1 °C

GGCTGCGAAAGCAGTGCC ((((((....)))..)))
folding enthalpy [1]: -12.1 kcal/mol | Tm [2]: 51.7 °C

GGCTGCGGAAACGCAGTC (.(((((....))))).)
folding enthalpy [1]: -22.4 kcal/mol | Tm [2]: 66.1 °C

GGCTGGCCGAAAGGCGCC (((..(((....))))))
folding enthalpy [1]: -16.4 kcal/mol | Tm [2]: 61 °C

GGCTGTCGAAAGACGCC (((.(((....))))))
folding enthalpy [1]: -31.2 kcal/mol | Tm [2]: 61.1 °C

GGCTGTGGAAACACAACC ((.((((....)))).))
folding enthalpy [1]: -31.5 kcal/mol | Tm [2]: 44.4 °C

GGCTGTGGAAACGCAGCC (((((.(....).)))))
folding enthalpy [1]: -48.6 kcal/mol | Tm [2]: 63.4 °C

GGCTGTGGAAACGCAGTC (.(((.(....).))).)
folding enthalpy [1]: -23.4 kcal/mol | Tm [2]: 42.4 °C

GGCTGTTCGAAAGAAGCC (((..(((....))))))
folding enthalpy [1]: -20.9 kcal/mol | Tm [2]: 38.2 °C

GGCTTACGAAAGTACGCC (((.(((....))).)))
folding enthalpy [1]: -48 kcal/mol | Tm [2]: 52.9 °C

GGCTTAGCGAAAGCTGCC (((..(((....))))))
folding enthalpy [1]: -23 kcal/mol | Tm [2]: 52.5 °C

GGCTTAGGAAACCAAGCC (((((.(....).)))))
folding enthalpy [1]: -31.4 kcal/mol | Tm [2]: 47.4 °C

GGCTTATCGAAAGATGCC (((..(((....))))))
folding enthalpy [1]: -24.1 kcal/mol | Tm [2]: 39.8 °C

GGCTTCACGAAAGTGGCC (((..(((....))))))
folding enthalpy [1]: -19.6 kcal/mol | Tm [2]: 45.2 °C

GGCTTCGAAAGAAAGCC ((((((....))).)))
folding enthalpy [1]: -38.1 kcal/mol | Tm [2]: 55 °C

GGCTTCGAAAGAAAGGCC ((((((....)))..)))
folding enthalpy [1]: -26 kcal/mol | Tm [2]: 43.4 °C

GGCTTCGAAAGAACTGCC ((((((....)))..)))
folding enthalpy [1]: -21.5 kcal/mol | Tm [2]: 36.7 °C

GGCTTCGAAAGAATGCC ((((((....))).)))
folding enthalpy [1]: -27.9 kcal/mol | Tm [2]: 50.7 °C

GGCTTCGAAAGAATTGCC ((((((....)))..)))
folding enthalpy [1]: -23.3 kcal/mol | Tm [2]: 35.4 °C

GGCTTGGGAAACCGAGCC ((((.((....)).))))
folding enthalpy [1]: -54.1 kcal/mol | Tm [2]: 58.5 °C

GGCTTGGGAAACTAAGCC (((((.(....).)))))
folding enthalpy [1]: -45.5 kcal/mol | Tm [2]: 52.2 °C

GGCTTGGGAAACTGAGCC ((((..(....)..))))
folding enthalpy [1]: -32.9 kcal/mol | Tm [2]: 45.7 °C

GGCTTTCCGAAAGGAGCC (((..(((....))))))
folding enthalpy [1]: -24.5 kcal/mol | Tm [2]: 45.2 °C

GGCTTTCGAAAGAAGCC (((.(((....))))))
folding enthalpy [1]: -41.6 kcal/mol | Tm [2]: 52.8 °C

GGCTTTGAAAAAAGCC ((((((....))))))
folding enthalpy [1]: -38.5 kcal/mol | Tm [2]: 57.6 °C

GGGAAACCGAAAGGTCCC (((..(((....))))))
folding enthalpy [1]: -19.7 kcal/mol | Tm [2]: 46.6 °C

GGGAAACGAAAGTTACCC (((.(((....))).)))
folding enthalpy [1]: -29.5 kcal/mol | Tm [2]: 50.7 °C

GGGAAACGAAAGTTGCCC (((.(((....))).)))
folding enthalpy [1]: -43.9 kcal/mol | Tm [2]: 56.6 °C

GGGAAAGAAATTTCCC ((((((....))))))
folding enthalpy [1]: -27.4 kcal/mol | Tm [2]: 48.7 °C

GGGAAAGGAAACCTTCCC (((((.(....).)))))
folding enthalpy [1]: -28.2 kcal/mol | Tm [2]: 39.2 °C

GGGAAATCGAAAGATCCC (((..(((....))))))
folding enthalpy [1]: -21.6 kcal/mol | Tm [2]: 36 °C

GGGAACCGAAAGGTCCC (((.(((....))))))
folding enthalpy [1]: -20.9 kcal/mol | Tm [2]: 57.3 °C

GGGAACGAAAGTTTCCC ((((((....))).)))
folding enthalpy [1]: -31.5 kcal/mol | Tm [2]: 52.9 °C

GGGAACGAAAGTTTCCCC ((((((....)))..)))
folding enthalpy [1]: -19.9 kcal/mol | Tm [2]: 53.5 °C

GGGAACGGAAACATTCCC (((((.(....).)))))
folding enthalpy [1]: -32.6 kcal/mol | Tm [2]: 39.4 °C

GGGAACTCGAAAGAGCCC (((..(((....))))))
folding enthalpy [1]: -20.3 kcal/mol | Tm [2]: 37.8 °C

GGGAAGCGAAAGCTGCCC (((.(((....))).)))
folding enthalpy [1]: -23.2 kcal/mol | Tm [2]: 65.2 °C

GGGAAGGGAAACCTTCCC (((((((....)))))))
folding enthalpy [1]: -35.5 kcal/mol | Tm [2]: 65.4 °C

GGGAATCGAAAGATCCCC (((.(((....))).)))
folding enthalpy [1]: -24.9 kcal/mol | Tm [2]: 51.5 °C

GGGAATGCGAAAGCACCC (((..(((....))))))
folding enthalpy [1]: -19.4 kcal/mol | Tm [2]: 42.3 °C

GGGAATGGAAACACTCCC ((((.((....)).))))
folding enthalpy [1]: -29.3 kcal/mol | Tm [2]: 36.9 °C

GGGAATGGAAACATCCCC (((.(((....))).)))
folding enthalpy [1]: -24.7 kcal/mol | Tm [2]: 42.2 °C

GGGACACGAAAGTGACCC (((.(((....))).)))
folding enthalpy [1]: -37.1 kcal/mol | Tm [2]: 62.9 °C
